The record followed here is ChEMBL document CHEMBL4393742, “Structure-activity analysis of peptidic Chlamydia HtrA inhibitors” (Bioorg Med Chem, 2019).

pIC50: −log10 of the molar value. Calls of active or inactive are those of the source. The rule behind the calls is not given here. Where only a bound is given, the exact number is not on record here.

For assay [1], the system named is Chlamydia trachomatis. Description: Antibacterial activity against Chlamydia trachomatis D/UW-3/Cx strain infected in mouse McCoy cells assessed as inclusion forming units at 100 uM treated 16 hrs post infection measured at 44 hrs post-infection by Evan's blue staining based-confocal microscopic analysis (reference value: 62 +/- 8.5 10^5U/mL). Format: functional.

A short description of assay [2]: Inhibition of recombinant chlamydia trachomatis serovar L2 434/Bu/ATCC VR-902B HtrA expressed in Escherichia coli BL21(DE3) using MeOCoum-ENLHLPLPIIF-NH-DNP as fluorescent mimotope preincubated for 20 mins followed by mimotope addition in presence of fluorophore 7-methoxycoumarin-4-acetic acid by plate reader based fluorescence assay. Further details: species or system Chlamydia trachomatis 434/Bu.

The test system of assay [3] is Chlamydia trachomatis 434/Bu. The experiment in a line: Activation of recombinant chlamydia trachomatis serovar L2 434/Bu/ATCC VR-902B HtrA expressed in Escherichia coli BL21(DE3) using MeOCoum-ENLHLPLPIIF-NH-DNP as fluorescent mimotope at <50 uM preincubated for 20 mins followed by mimotope addition in presence of fluorophore 7-methoxycoumarin-4-acetic acid by plate reader based fluorescence assay.

Assay [4] concerns Chlamydia trachomatis. The experiment in a line: Antibacterial activity against Chlamydia trachomatis D/UW-3/Cx infected in mouse McCoy cells assessed as reduction in inclusion forming units at 100 uM treated 16 hrs post infection measured at 44 hrs post-infection by Evan's blue staining based-confocal microscopic analysis (reference value: 62 +/- 8.5 10^5U/mL). Format: functional.

For assay [5], the system named is Chlamydia trachomatis 434/Bu. The experiment in a line: Potency index, ratio of JO146 IC50 to compound IC50 for inhibition of recombinant chlamydia trachomatis serovar L2 434/Bu/ATCC VR-902B HtrA expressed in Escherichia coli BL21(DE3) using MeOCoum-ENLHLPLPIIF-NH-DNP as fluorescent mimotope preincubated for 20 mins followed by mimotope addition in presence of fluorophore 7-methoxycoumarin-4-acetic acid by plate reader based fluorescence assay.

For the next assay, the target named is T1, Neutrophil elastase (Homo sapiens, UniProt P08246).
T1 sequence (P08246 whole entry): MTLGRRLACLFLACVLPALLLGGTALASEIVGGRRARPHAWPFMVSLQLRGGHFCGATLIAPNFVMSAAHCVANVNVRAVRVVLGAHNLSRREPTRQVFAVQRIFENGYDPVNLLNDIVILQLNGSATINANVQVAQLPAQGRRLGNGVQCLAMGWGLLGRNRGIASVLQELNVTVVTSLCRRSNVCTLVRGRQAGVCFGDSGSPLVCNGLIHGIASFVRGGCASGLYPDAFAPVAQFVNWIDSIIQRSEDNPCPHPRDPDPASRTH
The experiment in a line: Inhibition of human neutrophil elastase using AAPV-pNA as substrate preincubated for 15 mins followed by substrate addition and measured every 15 secs for 5 mins. Put shortly: (§1)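 Enzyme and inhibitor (in DMSO) were preincubated at 37 °C for 15 min in 0.10 M Tris-HCl, pH 8.1, with 0.02 M CaCl₂. The pNA substrate was added to start the reaction. A405 was monitored every 15 s over 5 min at 37 °C. Runs were in triplicate, and inhibition was expressed as percent enzyme activity remaining.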

In the next assay the target is Trypsin (Homo sapiens, UniProt P07477+P07478+P35030). Description: Inhibition of human trypsin using Nalpha-benzoyl-DL-R-pNA as substrate preincubated for 15 mins followed by substrate addition and measured every 15 secs for 5 mins. Format: protein assay. The method in brief: as §1
The nature of assay [6]: Inhibition of bovine pancreas chymotrypsin using AAPF-pNA as substrate preincubated for 15 mins followed by substrate addition and measured every 15 secs for 5 mins. Further details: species or system Bos taurus. The method in brief: as §1
Assay [7] has as its system Chlamydia pecorum. The experiment in a line: Antibacterial activity against Chlamydia pecorum IPA ATCC VR629 infected in mouse McCoy cells assessed as inclusion forming units at 100 uM treated 16 hrs post infection measured at 44 hrs post-infection by Evan's blue staining based-confocal microscopic analysis (reference value: 342.55646 +/- 6.53872 10^5U/mL). Format: functional.

Assay [8] deals with Chlamydia pecorum. The experiment in a line: Antibacterial activity against Chlamydia pecorum IPA ATCC VR629 infected in mouse McCoy cells assessed as reduction in inclusion forming units at 100 uM treated 16 hrs post infection measured at 44 hrs post-infection by Evan's blue staining based-confocal microscopic analysis (reference value: 342.55646 +/- 6.53872 10^5U/mL). Format: functional.

For orientation: pIC50 means the IC50 on a negative log10 scale, so that one unit is a factor of ten. Regarding `CC(C)C(NC(=O)[C@@H]1CCCN1C(=O)[C@@H](NC(=O)OC(C)(C)C)C(C)C)B(O)O` (some centres not stated), the Activity in the assay with Chlamydia trachomatis [1] is 0.09939 ×10⁵ U/mL; in the assay on Chlamydia trachomatis [4], 3 log10CFU. The pIC50 in assay [2] was less than 3.30. Besides, the outcome in assay [3] was Active.

The term IC50 denotes the point on the concentration scale where inhibition reaches its midpoint. Lower therefore signals greater potency in that assay. For the compound `CC(C)C(NC(=O)[C@@H]1CCCN1C(=O)[C@@H](NC(=O)OC(C)(C)C)C(C)C)C(=O)c1nc2ccccc2s1` (mixture of isomers), in assay [5], the Ratio IC50 worked out at 1.06. Moreover, the pIC50 at Neutrophil elastase is 5.59; in [6], less than 3.30; in assay [2] it was 3.49. In addition, the 50% inhibitory concentration (IC50) against Trypsin was more than 500 µM. Also, the Activity was found to be 2.539 ×10⁵ U/mL in the assay on Chlamydia trachomatis [1], 0.04744 ×10⁵ U/mL with Chlamydia pecorum [7] and 4 log10CFU in the assay on Chlamydia pecorum [8].
